Measurements: ChEMBL document CHEMBL1139198, “Aryl sulfonamido indane inhibitors of the Kv1.5 ion channel” (Bioorg Med Chem Lett, 2007)
Values after ≈ are worked out from the molar mass of the structure shown.

Experiments:
[1] = Aqueous solubility of the compound; assay type: physicochemical; conditions: buffer
How it was run: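 Crystalline solid; shake-flask method in 50 mM phosphate-buffered saline, pH 6.8; dissolved compound quantified by LC/MS/MS.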

[2] = molecular target: T1, Potassium voltage-gated channel subfamily A member 5 (Homo sapiens, UniProt P22460); experiment: Inhibition of Kv1.5 channel mediated delayed rectifier potassium current by patch-clamp technique
T1 sequence (P22460 whole entry): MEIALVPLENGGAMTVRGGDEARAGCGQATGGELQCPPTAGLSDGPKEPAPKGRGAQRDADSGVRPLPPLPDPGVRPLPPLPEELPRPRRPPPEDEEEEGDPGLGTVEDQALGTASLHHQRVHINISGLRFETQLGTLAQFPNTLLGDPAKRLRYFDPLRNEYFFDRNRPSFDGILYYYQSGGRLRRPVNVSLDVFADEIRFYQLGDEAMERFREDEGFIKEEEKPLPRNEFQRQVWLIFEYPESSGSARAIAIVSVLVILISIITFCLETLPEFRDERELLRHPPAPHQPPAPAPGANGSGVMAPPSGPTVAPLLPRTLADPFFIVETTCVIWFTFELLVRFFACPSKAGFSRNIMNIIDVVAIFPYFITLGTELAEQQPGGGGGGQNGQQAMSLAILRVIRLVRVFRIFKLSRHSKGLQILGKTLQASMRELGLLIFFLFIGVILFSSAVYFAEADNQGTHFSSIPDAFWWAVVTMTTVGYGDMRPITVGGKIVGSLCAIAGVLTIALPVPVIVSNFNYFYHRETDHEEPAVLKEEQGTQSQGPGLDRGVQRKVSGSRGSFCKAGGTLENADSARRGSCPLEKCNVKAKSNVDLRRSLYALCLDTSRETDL

[3] = molecular target: T1, Potassium voltage-gated channel subfamily A member 5; experiment: Inhibition of Kv1.5 channel mediated delayed rectifier potassium current at 1 uM by patch-clamp technique
[4] = system: Canis familiaris; experiment: Volume of distribution in dog at 20 umol/kg, po; assay type: ADME, organism-based, Canis lupus familiaris; conditions: in vivo
[5] = Half life in intra arterial infusion dosed dog at 10 umol/kg; assay type: ADME, organism-based, Canis lupus familiaris; conditions: in vivo
[6] = Oral bioavailability in dog at 20 umol/kg; assay type: ADME, organism-based, Canis lupus familiaris; conditions: in vivo
[7] = system: Rattus norvegicus; experiment: Volume of distribution in rat at 20 umol/kg, po; assay type: ADME, organism-based; conditions: in vivo
[8] = Clearance in rat at 20 umol/kg, po; assay type: ADME, organism-based; conditions: in vivo
[9] = Clearance in dog at 20 umol/kg, po; assay type: ADME, organism-based, Canis lupus familiaris; conditions: in vivo
[10] = Half life in intra arterial infusion dosed rat at 10 umol/kg; assay type: ADME, organism-based; conditions: in vivo
[11] = molecular target: SCN5A (sodium channel protein type 5 subunit alpha) (Homo sapiens, UniProt Q14524); experiment: Inhibition of human SCN5A channel at 10 uM
Sequence of SCN5A (sodium channel protein type 5 subunit alpha) (Q14524 whole entry): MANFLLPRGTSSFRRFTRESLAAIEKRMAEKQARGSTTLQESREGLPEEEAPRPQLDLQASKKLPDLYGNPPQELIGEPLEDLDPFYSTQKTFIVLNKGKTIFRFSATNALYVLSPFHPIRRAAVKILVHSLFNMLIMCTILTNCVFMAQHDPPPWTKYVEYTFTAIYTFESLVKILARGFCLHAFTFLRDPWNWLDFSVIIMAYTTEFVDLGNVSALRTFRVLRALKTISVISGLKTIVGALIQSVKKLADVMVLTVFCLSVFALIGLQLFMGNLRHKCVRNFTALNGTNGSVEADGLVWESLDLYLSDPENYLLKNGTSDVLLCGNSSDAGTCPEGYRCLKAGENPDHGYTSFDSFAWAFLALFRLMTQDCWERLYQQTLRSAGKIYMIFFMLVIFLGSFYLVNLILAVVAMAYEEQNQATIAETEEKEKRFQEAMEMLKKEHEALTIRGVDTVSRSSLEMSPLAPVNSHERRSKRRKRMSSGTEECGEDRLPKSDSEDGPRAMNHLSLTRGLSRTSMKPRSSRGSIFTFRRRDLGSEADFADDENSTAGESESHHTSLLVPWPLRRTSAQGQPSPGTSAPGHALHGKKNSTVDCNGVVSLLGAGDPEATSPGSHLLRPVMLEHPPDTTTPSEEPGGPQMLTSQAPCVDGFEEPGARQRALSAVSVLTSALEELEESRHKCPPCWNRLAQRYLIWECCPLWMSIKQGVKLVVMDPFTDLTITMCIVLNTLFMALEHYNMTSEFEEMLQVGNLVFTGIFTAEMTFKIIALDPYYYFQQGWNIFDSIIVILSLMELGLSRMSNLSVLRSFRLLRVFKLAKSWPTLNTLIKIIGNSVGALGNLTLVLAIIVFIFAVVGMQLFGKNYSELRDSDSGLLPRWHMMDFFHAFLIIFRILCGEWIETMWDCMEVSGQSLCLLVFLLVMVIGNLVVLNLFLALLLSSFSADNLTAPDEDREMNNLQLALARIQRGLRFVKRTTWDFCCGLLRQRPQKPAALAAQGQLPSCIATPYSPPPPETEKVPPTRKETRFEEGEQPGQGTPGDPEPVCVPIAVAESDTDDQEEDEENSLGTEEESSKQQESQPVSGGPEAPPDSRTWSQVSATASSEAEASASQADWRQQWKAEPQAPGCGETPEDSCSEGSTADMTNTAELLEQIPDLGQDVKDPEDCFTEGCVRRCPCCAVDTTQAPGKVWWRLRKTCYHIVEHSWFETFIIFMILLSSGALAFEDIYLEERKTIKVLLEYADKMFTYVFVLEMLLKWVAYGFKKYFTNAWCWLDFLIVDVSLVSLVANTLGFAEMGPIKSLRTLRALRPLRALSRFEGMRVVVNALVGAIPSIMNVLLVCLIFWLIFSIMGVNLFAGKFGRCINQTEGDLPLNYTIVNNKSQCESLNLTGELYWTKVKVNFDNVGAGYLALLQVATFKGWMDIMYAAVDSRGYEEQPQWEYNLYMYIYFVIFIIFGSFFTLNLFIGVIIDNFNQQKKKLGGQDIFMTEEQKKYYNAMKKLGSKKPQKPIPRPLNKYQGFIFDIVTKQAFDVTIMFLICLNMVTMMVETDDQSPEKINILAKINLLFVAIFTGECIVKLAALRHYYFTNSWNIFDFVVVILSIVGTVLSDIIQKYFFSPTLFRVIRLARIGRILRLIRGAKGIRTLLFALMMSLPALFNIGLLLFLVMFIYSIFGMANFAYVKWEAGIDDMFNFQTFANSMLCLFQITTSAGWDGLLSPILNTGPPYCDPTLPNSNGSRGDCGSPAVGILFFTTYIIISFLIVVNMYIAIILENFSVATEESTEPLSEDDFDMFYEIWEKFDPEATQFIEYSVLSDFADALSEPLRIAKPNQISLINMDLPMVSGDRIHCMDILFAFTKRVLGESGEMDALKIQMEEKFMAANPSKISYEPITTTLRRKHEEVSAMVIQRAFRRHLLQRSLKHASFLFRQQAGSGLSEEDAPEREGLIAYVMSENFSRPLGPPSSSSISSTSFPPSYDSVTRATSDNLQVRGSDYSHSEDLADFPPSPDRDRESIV

[12] = molecular target: hERG (KCNH2) (Homo sapiens, UniProt Q12809); experiment: Inhibition of hERG at 10 uM; assay type: toxicity
Sequence of hERG (KCNH2) (Q12809 whole entry): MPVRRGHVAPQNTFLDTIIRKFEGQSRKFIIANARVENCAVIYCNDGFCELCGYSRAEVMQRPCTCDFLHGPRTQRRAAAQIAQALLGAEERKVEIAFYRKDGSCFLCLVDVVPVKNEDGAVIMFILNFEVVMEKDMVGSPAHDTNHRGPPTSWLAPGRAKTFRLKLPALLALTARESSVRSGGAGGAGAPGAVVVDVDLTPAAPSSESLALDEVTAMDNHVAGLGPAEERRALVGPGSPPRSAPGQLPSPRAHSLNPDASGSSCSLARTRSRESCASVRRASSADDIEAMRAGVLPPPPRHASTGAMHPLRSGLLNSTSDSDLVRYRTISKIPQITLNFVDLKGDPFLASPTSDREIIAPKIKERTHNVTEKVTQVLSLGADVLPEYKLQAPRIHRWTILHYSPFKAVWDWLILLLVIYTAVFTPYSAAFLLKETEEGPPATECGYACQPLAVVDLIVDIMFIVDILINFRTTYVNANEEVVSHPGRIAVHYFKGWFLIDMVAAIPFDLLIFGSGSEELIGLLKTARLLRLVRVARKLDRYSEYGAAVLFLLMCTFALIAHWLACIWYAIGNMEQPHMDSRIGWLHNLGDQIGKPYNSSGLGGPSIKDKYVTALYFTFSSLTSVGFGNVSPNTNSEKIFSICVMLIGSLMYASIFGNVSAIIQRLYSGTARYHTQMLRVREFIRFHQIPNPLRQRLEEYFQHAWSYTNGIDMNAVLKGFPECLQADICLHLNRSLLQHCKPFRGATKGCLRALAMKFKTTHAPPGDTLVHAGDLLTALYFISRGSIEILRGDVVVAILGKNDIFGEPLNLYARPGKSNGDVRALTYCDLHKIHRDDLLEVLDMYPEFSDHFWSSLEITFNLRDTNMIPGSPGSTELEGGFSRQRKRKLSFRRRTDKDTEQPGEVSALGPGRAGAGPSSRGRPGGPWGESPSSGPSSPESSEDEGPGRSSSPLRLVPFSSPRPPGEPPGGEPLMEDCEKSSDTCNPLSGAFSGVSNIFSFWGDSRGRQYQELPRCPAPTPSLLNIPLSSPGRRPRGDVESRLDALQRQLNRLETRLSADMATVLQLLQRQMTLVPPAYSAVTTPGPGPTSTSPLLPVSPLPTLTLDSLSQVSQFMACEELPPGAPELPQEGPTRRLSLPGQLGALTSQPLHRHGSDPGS

[13] = Oral bioavailability in rat at 20 umol/kg; assay type: ADME, organism-based; conditions: in vivo
[14] = organism: Rattus norvegicus; experiment: Inhibition of rat calcium channel GH3 at 10 uM

CCc1ccc(S(=O)(=O)NCc2cccc(NC(=O)c3cccc(OC)c3)c2)cc1
solubility ([1]; read-out: Solubility): 0.8 µg/mL (≈ 1.88 µM) | IC50 [2]: 240 nM

CCc1ccc(S(=O)(=O)N[C@@H]2c3cc(N)ccc3C[C@H]2O)cc1 (racemic)
inhibition [3]: 2%

CCc1ccc(S(=O)(=O)N[C@@H]2c3cc(NC(=O)c4cccc(OC)c4)ccc3C[C@H]2O)cc1 [listing 1 of 2 here]
Vd [4]: 1.4 L/kg | half-life [5]: 90 min | bioavailability [6]: 5% | Vd [7]: 4 L/kg | CL/F [8]: 200 mL/min/kg | CL/F [9]: 12 mL/min/kg | half-life [10]: 24 min | inhibition at 10 µM [11]: 15% | solubility [1]: 1.3 µg/mL (≈ 2.79 µM) | IC50 [2]: 33 nM | inhibition at 10 µM [12]: 37% | bioavailability [13]: 1%

CCc1ccc(S(=O)(=O)NC2CCc3ccc(NC(=O)c4cccc(OC)c4)cc32)cc1 (racemic)
solubility ([1]; read-out: Solubility): < 0.1 µg/mL | IC50 [2]: 150 nM

CCc1ccc(S(=O)(=O)N[C@@H]2c3ccc(NC(=O)c4cccc(OC)c4)cc3C[C@H]2O)cc1 (racemic)
inhibition [3]: 24%

CCc1ccc(S(=O)(=O)N[C@@H]2c3cc(NC(=O)c4cccc(OC)c4)ccc3CC[C@H]2O)cc1 (racemic)
IC50 [2]: 440 nM

CCc1ccc(S(=O)(=O)N[C@@H]2c3cc(NC(=O)c4cccc(OC)c4)ccc3CCC[C@H]2O)cc1 (racemic)
IC50 [2]: 200 nM

CCc1ccc(S(=O)(=O)N[C@H]2c3cc(NC(=O)c4cccc(OC)c4)ccc3C[C@@H]2O)cc1
IC50 [2]: 760 nM

CCc1ccc(S(=O)(=O)N[C@@H]2c3cc(NC(=O)c4cccc(OC)c4)ccc3C[C@H]2O)cc1 (racemic)
solubility [1]: 2.9 µg/mL (≈ 6.22 µM) | IC50 [2]: 160 nM

CCc1ccc(S(=O)(=O)N[C@@H]2c3cc(NC(=O)c4cccc(OC)c4)ccc3C[C@H]2O)cc1 [listing 2 of 2 here]
inhibition [14]: 27%

CCc1ccc(S(=O)(=O)N[C@@H]2c3cccc(NC(=O)c4cccc(OC)c4)c3C[C@H]2O)cc1 (racemic)
inhibition [3]: 17%

CCc1ccc(S(=O)(=O)N[C@@H]2c3cc(NC(=O)c4cccc(OC)c4)ccc3C[C@@H]2O)cc1 (racemic)
IC50 [2]: 300 nM

CCc1ccc(S(=O)(=O)N[C@@H]2c3ccccc3C[C@H]2O)cc1 (racemic)
inhibition [3]: 3%

CCc1ccc(S(=O)(=O)N[C@@H]2c3c(cccc3NC(=O)c3cccc(OC)c3)C[C@H]2O)cc1 (racemic)
IC50 [2]: 880 nM
